Measurements as given in ChEMBL document CHEMBL1147062, “Therapeutic anticancer efficacy of a synthetic diazonamide analog in the absence of overt toxicity” (Proc Natl Acad Sci U S A, 2007).
Calls of active or inactive are those of the source. No cut-off for these calls is given here.

Tests used:
Mus musculus [1] = experiment: Toxicity in human HCT116 cells xenografted NCR nu/nu mouse assessed as decrease in neutrophil count in peripheral blood at 2 mg/kg, iv QD for 6 days relative to control; type: organism-based, HCT-116; set-up: dose 2 mg/kg, route intravenous; settings: in vivo, 144 h
Method in brief: (§1)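 NCR nu/nu mice received 10^7 HCT116 cells s.c. in the left flank 12 days before therapy. Dosing was i.v. qd × 6: 20 mg/kg in cremaphor:ethanol/5% dextrose, or 2 mg/kg vinblastine sulfate in 5% dextrose. Mice were weighed daily. On day 8, Gr1hi neutrophils in tail-vein blood and femoral marrow were counted by flow cytometry and compared with control by ANOVA and Dunnett's test.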

Mus musculus [2] = experiment: Toxicity in NCR nu/nu mouse neutropenia model assessed as decrease in neutrophil count in peripheral blood at 20 mg/kg, iv QD for 6 days relative to control; type: organism-based; set-up: dose 20 mg/kg, route intravenous; settings: in vivo, 144 h
Method in brief: (§2)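 Non-tumor-bearing NCR nu/nu mice, four to five per group, got 20 mg/kg i.v. qd × 6 in cremaphor:ethanol/5% dextrose, or vehicle. They were weighed and observed daily and killed on day 8. Tail-vein blood and femoral marrow were lysed of erythrocytes, stained for Gr1 and analyzed by flow cytometry. Neutrophil counts were %Gr1hi × white cells per ml or per femur. Groups were compared with control by one-way ANOVA and Dunnett's test.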

Mus musculus [3] = experiment: Toxicity in NCR nu/nu mouse neutropenia model assessed as severe flaking of skin at 20 mg/kg, iv QD for 6 days; type: organism-based; set-up: dose 20 mg/kg, route intravenous; settings: in vivo, 144 h; method in brief: as §2
MDA-MB-435 [4] = experiment: Antitumor activity against human MDA-MB-435 cells xenografted into NCR nu/nu mouse at 20 mg/kg, ip dosed in q3-4dX4 schedule relative to control; type: functional; settings: route intraperitoneal
Method in brief: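 NCR nu/nu mice bearing s.c. left-flank xenografts (7.5–10 × 10^6 cells) were randomized at ≈100–300 mm3 into groups of 4–7. Dosing was i.p. in 0.2 ml, with cremaphor:ethanol (1:1) stock diluted in 5% dextrose. Body weight and caliper tumor size were recorded 2–3 times per week; volume = (length × width2)/2.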

Mus musculus [5] = experiment: Toxicity in NCR nu/nu mouse assessed as loss of body weight at 7.5 mg/kg, iv for 6 days; type: organism-based; set-up: dose 7.5 mg/kg, route intravenous; settings: in vivo, 144 h
Method in brief: (§3)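 Nude mice carried 10^7 PC3 cells s.c. in the left flank and were randomized into groups of six to seven when tumors reached ≈250 mm3. Mice were dosed at 20, 7.5 or 2.5 mg/kg for 6 consecutive days. Body weight was tracked against starting weight, including 2 days after the last dose.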

Mus musculus [6] = experiment: Volume of distribution in NCR nu/nu mouse plasma at 20 mg/kg, iv; type: ADME, organism-based; set-up: dose 20 mg/kg, route intravenous; settings: in vivo
Method in brief: (§4)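 Each NCR nu/nu mouse got one i.v. bolus of 20 mg/kg in 0.2 ml of 1:1 cremaphor:ethanol (10%) diluted in 5% dextrose. At set times mice were killed by CO2 overdose and bled by cardiac puncture into sodium citrate. Plasma was spun 10 min at 8,000 × g and frozen at −80°C. LC-MS used an internal standard and a spiked blank murine plasma standard curve. Parameters came from noncompartmental analysis.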

[7] = Drug level in NCR nu/nu mouse plasma at 20 mg/kg, iv after 24 hrs; type: ADME, organism-based; set-up: dose 20 mg/kg, route intravenous; method in brief: as §4
PC-3 [8] = experiment: Antitumor activity against human PC3 cells xenografted into NCR nu/nu mouse at 20 mg/kg, iv dosed in q2-3dX6 schedule relative to control; type: functional
Method in brief: (§5)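 NCR nu/nu mice given 7.5–10 × 10^6 tumor cells s.c. in the left flank. At ≈100–300 mm3 (5–10 days), mice were randomized into groups of 4–7. Compound was predissolved in 1:1 cremaphor:ethanol, then diluted into 5% dextrose. Dosed i.v. or i.p. in 0.2 ml on Monday, Wednesday and Friday for 2 weeks. Caliper measurements 2–3 times weekly; volume = (length × width2)/2.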

Mus musculus [9] = experiment: Toxicity in human HCT116 cells xenografted NCR nu/nu mouse assessed as decrease in neutrophil count in bone marrow at 20 mg/kg, iv QD for 6 days relative to control; type: organism-based, HCT-116; set-up: dose 20 mg/kg, route intravenous; settings: in vivo, 144 h; method in brief: as §1
HCT-116 [10] = experiment: Antitumor activity against human HCT116 cells xenografted into NCR nu/nu mouse at 5 mg/kg, ip dosed in q2-3dX6 schedule relative to control; type: functional; settings: route intraperitoneal; method in brief: as §5
HCT-116 [11] = experiment: Antitumor activity against human HCT116 cells xenografted into NCR nu/nu mouse at 5 mg/kg, iv dosed in q2-3dX6 schedule relative to control; type: functional; method in brief: as §5
PC-3 [12] = experiment: Antitumor activity against human PC3 cells xenografted into NCR nu/nu mouse at 7.5 mg/kg, iv dosed in qdX6 schedule relative to control; type: functional
Method in brief: (§6)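 Nude mice received 10^7 PC3 cells s.c. in the left flank and were randomized at ≈250 mm3 into groups of six to seven. Dosing was i.v. daily for 6 consecutive days, in 0.2 ml cremaphor:ethanol (1:1) diluted in 5% dextrose. Tumors were measured by calipers as (length × width2)/2, and weight was tracked alongside.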

Mus musculus [13] = experiment: Toxicity in NCR nu/nu mouse assessed as loss of body weight at 2.5 mg/kg, iv for 6 days; type: organism-based; set-up: dose 2.5 mg/kg, route intravenous; settings: in vivo, 144 h; method in brief: as §3
PC-3 [14] = experiment: Antitumor activity against human PC3 cells xenografted into NCR nu/nu mouse at 2.5 mg/kg, iv dosed in qdX6 schedule relative to control; type: functional; method in brief: as §6
Mus musculus [15] = experiment: Toxicity in NCR nu/nu mouse assessed as loss of body weight at 20 mg/kg, iv for 6 days; type: organism-based; set-up: dose 20 mg/kg, route intravenous; settings: in vivo, 144 h; method in brief: as §3
PC-3 [16] = experiment: Antitumor activity against human PC3 cells xenografted into NCR nu/nu mouse at 20 mg/kg, iv dosed in qdX6 schedule relative to control; type: functional; method in brief: as §6
Mus musculus [17] = experiment: Toxicity in human HCT116 cells xenografted NCR nu/nu mouse assessed as loss of body weight iv QD for 6 days; settings: in vivo, 144 h
Mus musculus [18] = experiment: Toxicity in human HCT116 cells xenografted NCR nu/nu mouse assessed as loss of body weight at 20 mg/kg, iv QD for 6 days; type: organism-based, HCT-116; set-up: dose 20 mg/kg, route intravenous; settings: in vivo, 144 h; method in brief: as §1
HCT-116 [19] = experiment: Antitumor activity against human HCT116 cells xenografted into NCR nu/nu mouse at 20 mg/kg, ip dosed in q2-3dX6 schedule relative to control; type: functional; settings: route intraperitoneal; method in brief: as §5
[20] = Clearance in NCR nu/nu mouse plasma at 20 mg/kg, iv; type: ADME, organism-based; set-up: dose 20 mg/kg, route intravenous; method in brief: as §4
HCT-116 [21] = experiment: Antitumor activity against human HCT116 cells xenografted into NCR nu/nu mouse at 20 mg/kg, iv dosed in q2-3dX6 schedule relative to control; type: functional; method in brief: as §5
Mus musculus [22] = experiment: Toxicity in human HCT116 cells xenografted NCR nu/nu mouse assessed as decrease in neutrophil count in bone marrow at 2 mg/kg, iv QD for 6 days relative to control; type: organism-based, HCT-116; set-up: dose 2 mg/kg, route intravenous; settings: in vivo, 144 h; method in brief: as §1
Mus musculus [23] = experiment: Toxicity in NCR nu/nu mouse neutropenia model assessed as decrease in neutrophil count in bone marrow at 20 mg/kg, iv QD for 6 days relative to control; type: organism-based; set-up: dose 20 mg/kg, route intravenous; settings: in vivo, 144 h; method in brief: as §2
[24] = AUC in NCR nu/nu mouse plasma at 20 mg/kg, iv; type: ADME, organism-based; set-up: dose 20 mg/kg, route intravenous; method in brief: as §4
Mus musculus [25] = experiment: Toxicity in NCR nu/nu mouse neutropenia model assessed as loss of body weight at 20 mg/kg, iv QD for 6 days; type: organism-based; set-up: dose 20 mg/kg, route intravenous; settings: in vivo, 144 h; method in brief: as §2
[26] = Terminal half life in NCR nu/nu mouse plasma at 20 mg/kg, iv; type: ADME, organism-based; set-up: dose 20 mg/kg, route intravenous; method in brief: as §4
PC-3 [27] = experiment: Induction of histone H3 phosphorylation in human PC3 cells xenografted into NCR nu/nu mouse at 20 mg/kg, iv; type: functional, organism-based; set-up: dose 20 mg/kg
Method in brief: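 nu/nu mice carried 10^7 PC3 cells s.c. in the left flank. On day 8 they got one i.v. dose of 20 mg/kg or vehicle, two mice per group. Tumors were taken 12 h later, snap-frozen and homogenized in RIPA buffer with phosphatase and protease inhibitors. 100 µg protein was Western blotted for phospho-histone H3, with actin as control.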

Mus musculus [28] = experiment: Toxicity in human HCT116 cells xenografted NCR nu/nu mouse assessed as decrease in neutrophil count in peripheral blood at 20 mg/kg, iv QD for 6 days relative to control; type: organism-based, HCT-116; set-up: dose 20 mg/kg, route intravenous; settings: in vivo, 144 h; method in brief: as §1
MDA-MB-435 [29] = experiment: Antitumor activity against human MDA-MB-435 cells xenografted into NCR nu/nu mouse at 0.7 mg/kg, ip dosed in q3-4dX4 schedule relative to control; type: functional; settings: route intraperitoneal
HCT-116 [30] = experiment: Antitumor activity against human HCT116 cells xenografted into NCR nu/nu mouse at 0.45 mg/kg, ip dosed in q2-3dX6 schedule relative to control; type: functional; settings: route intraperitoneal

SMILES	Activity (Mus musculus [1])	Activity (Mus musculus [2])	Activity (Mus musculus [3])	Activity (Mus musculus [5])	LCK (PC-3 [8])	T/C (PC-3 [8])	Activity (Mus musculus [9])	LCK (PC-3 [12])	T/C (PC-3 [12])	T/C (PC-3 [14])	Activity (Mus musculus [15])	LCK (PC-3 [16])	T/C (PC-3 [16])	Activity (Mus musculus [17])	Activity (Mus musculus [18])	LCK (HCT-116 [21])	T/C (HCT-116 [21])	Activity (Mus musculus [22])	Activity (Mus musculus [23])	Activity (Mus musculus [28])	further results
CC(C)[C@H](O)C(=O)N[C@@H]1C(=O)N[C@@H](C(C)C)c2nc3c(o2)C24c5ccc(cc5N[C@H]2Oc2ccc1cc24)-c1cccc2[nH]cc(c12)-c1cnc-3o1 (single isomer, unassigned)	Non-toxic	Non-toxic	Non-toxic	<= 5%	3.4	0.3%	Non-toxic	1.6	3.9%	31.4%	<= 5%	2.4	2.1%	Non-toxic	Non-toxic	1.8	0.2%	Non-toxic	Non-toxic	Non-toxic	LCK (MDA-MB-435 [4]): 1; T/C (MDA-MB-435 [4]): 3.1%; Vd (Mus musculus [6]): 62.7 mL; concentration at 24 h [7]: 15 ng/mL; LCK (HCT-116 [10]): 0.4; T/C (HCT-116 [10]): 41.9%; LCK (HCT-116 [11]): 0.5; T/C (HCT-116 [11]): 26.5%; Activity (Mus musculus [13]): <= 5%; LCK (HCT-116 [19]): 1; T/C (HCT-116 [19]): 9.3%; clearance [20]: 0.146 mL/min; AUC [24]: 50200 ng·h/mL; Activity (Mus musculus [25]): Non-toxic; half-life [26]: 4.96 h; Activity (PC-3 [27]): Active
CC(=O)O[C@H]1C(=O)[C@@]2(C)[C@H]([C@H](OC(=O)c3ccccc3)[C@]3(O)C[C@H](OC(=O)[C@H](O)[C@@H](NC(=O)c4ccccc4)c4ccccc4)C(C)=C1C3(C)C)[C@]1(OC(C)=O)CO[C@@H]1C[C@@H]2O [PACLITAXEL]	Toxic	Toxic	Toxic	13%	3.4	0%	Toxic	1.5	6.1%	49.2%	> 20%	3.8	0.6%	Toxic	Toxic	2.7	0.2%	Toxic	Toxic	Toxic	LCK (PC-3 [14]): 0.3; Activity (Mus musculus [25]): 20%
CC[C@]1(O)C[C@@H]2CN(CCc3c([nH]c4ccccc34)[C@@](C(=O)OC)(c3cc4c(cc3OC)N(C)[C@H]3[C@@](O)(C(=O)OC)[C@H](OC(C)=O)[C@]5(CC)C=CCN6CC[C@]43[C@@H]65)C2)C1.O=S(=O)(O)O [VINBLASTINE SULFATE]	Toxic	–	–	–	–	–	Toxic	–	–	–	–	–	–	Toxic	Toxic	–	–	Toxic	–	Toxic	LCK (MDA-MB-435 [29]): 0.2; T/C (MDA-MB-435 [29]): 41.1%; LCK (HCT-116 [30]): 0.2; T/C (HCT-116 [30]): 56%
